Screens (PubChem)
The list is not random: actives were taken first. Their share in the collection is about 5.8%.
Pf Dd2 growth: blocks growth of Plasmodium falciparum Dd2 parasites; actives 2.3% (n = 94,000); P. falciparum Dd2 growth, SYBR Green, 72 h; hits give low values; activity change, % at 10 µM; AID 1159554; in the data active = activity change below about -80%; inconclusive = no clear call, values can overlap the other calls
T cruzi growth-1: inhibitors of T. cruzi proliferation. T. cruzi beta-gal in NIH3T3, GalScreen luminescence, 90 h. inhibition, % at 8.34 µM. actives 5.9% (n = 77,000). AID 624255;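 active = mean inhibition above about 93%, with at least 55% of replicates each passing it, limit read from the data, passing the limit was not always enough; inconclusive = only one of those two conditions holds; inactive = neither condition holds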
IDH1 R132H inh: inhibitors of human IDH1 R132H | O75874 | IDH1 R132H reductase, diaphorase/resazurin fluorescence, 60 min | inhibition, % at 10 µM | actives 0.18% (n = 70,000) | AID 624101; in the data active = inhibition above about 34%; inconclusive = no clear call, values can overlap the other calls; inactive = below about 11%;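 note: 0% = DMSO and 100% = no enzyme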
Target sequence (O75874 whole entry R132H): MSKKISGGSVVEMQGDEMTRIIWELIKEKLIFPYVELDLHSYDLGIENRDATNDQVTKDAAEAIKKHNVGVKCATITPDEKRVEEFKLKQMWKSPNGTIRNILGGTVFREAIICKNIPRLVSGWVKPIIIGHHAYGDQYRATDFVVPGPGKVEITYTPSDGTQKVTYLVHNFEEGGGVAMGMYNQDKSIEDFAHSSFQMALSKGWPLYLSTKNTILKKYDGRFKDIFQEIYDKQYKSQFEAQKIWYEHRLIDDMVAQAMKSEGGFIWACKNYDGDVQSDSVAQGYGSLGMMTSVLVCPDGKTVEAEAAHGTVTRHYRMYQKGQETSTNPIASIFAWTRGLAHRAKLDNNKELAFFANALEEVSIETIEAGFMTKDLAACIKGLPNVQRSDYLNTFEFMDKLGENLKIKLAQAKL
KDM4C inh: KDM4C (human) demethylase inhibition; Q9H3R0; GST-KDM4C 2-372, H3K9me3 peptide, LANCE TR-FRET; inhibition, % at 12.5 µM; actives 0.15% (n = 96,000); AID 720574;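 active = mean replicate inhibition above about 25%, with at least 55% of replicates also reaching it, limit read from the data, passing the limit was not always enough; inconclusive = only one of those two conditions met; inactive = neither condition met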
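Test system – GST-tagged GASC-1 (JMJD2C) catalytic fragment, aa 2-372 · Medium – HEPES buffer, pH 7.5, plus ascorbate · Reagent – H3K9me3 peptide with Fe(II)/2OG · Compound – one test concentration per compound · Timing – 30 min reaction, 60 min detection, RT · Technique – TR-FRET with Eu antibody and ULight streptavidin, EDTA stop · Read-out basis – inhibition from TR-FRET ratio decrease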
T cruzi growth-2: blocks T. cruzi growth in NIH3T3 host cells | inhibition, % at 8.35 µM | actives 72% (n = 5,600) | T. cruzi beta-gal in NIH3T3, GalScreen luminescence, 90 h | shares compounds with T cruzi growth-1;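 active = mean replicate inhibition above about 95% and at least 55% of replicates individually reaching it, limit read from the data; inconclusive = only one of the two criteria is met; inactive = neither criterion is met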
T cruzi growth-3: Trypanosoma cruzi proliferation inhibition; actives 21% (n = 5,600); T. cruzi beta-gal in NIH3T3, GalScreen luminescence, 90 h; shares compounds with T cruzi growth-1; inhibition, % at 2.09 µM; AID 651740;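 active = mean inhibition above about 95%, with at least 55% of replicates also reaching it, limit read from the data; inconclusive = meets just one of the two conditions; inactive = meets neither condition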;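 note: plate controls were neutral control median for no effect and positive control median for full effect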
NIH3T3 tox: kills mouse NIH/3T3 fibroblasts | shares compounds with T cruzi growth-1 | NIH/3T3 viability, CellTiter-Glo ATP luminescence, 90 h | cytotoxicity (signal decrease), % at 8.35 µM | actives 14% (n = 5,600);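 active = mean signal decrease across replicates above about 35% based on untreated-well scatter, with enough replicates individually passing, limit read from the data; inconclusive = no rule stated though some were filed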;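 note: 0% = median of neutral control wells and 100% = median of positive control wells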
NIH3T3 tox 2: kills mouse NIH/3T3 fibroblasts | shares compounds with T cruzi growth-1 | actives 56% (n = 5,600) | AID 651744 | NIH/3T3 viability, CellTiter-Glo ATP luminescence, 90 h | inhibition, % at 24.9 µM;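 active = mean loss of cell viability signal at or above a set limit, and enough replicates individually reaching it; inconclusive = meets only the mean limit or only the replicate share; inactive = meets neither condition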;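 note: 0% = median of neutral control wells and 100% = median of positive control wells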
The depositor's hits bear a star; ? = inconclusive; . = no result shown.

SMILES	Pf Dd2 growth	T cruzi growth-1	IDH1 R132H inh	KDM4C inh	T cruzi growth-2	T cruzi growth-3	NIH3T3 tox	NIH3T3 tox 2
C[C@@H]1CN([C@@H](C)CO)S(=O)(=O)c2ccc(C#CCN(C)C)cc2O[C@H]1CN(C)Cc1ccc2c(c1)OCO2	-44	111*	0	1	102*	94	45*	104*
C[C@@H]1CN([C@H](C)CO)C(=O)c2cccc(NC(=O)C3CCOCC3)c2O[C@@H]1CN(C)Cc1ccc(C(=O)Nc2ccccc2N)cc1	3	81	.	-3	.	.	.	.
Cc1ccc(-c2ccc3c(c2)O[C@@H](CN(C)Cc2ccncc2)[C@@H](C)CN([C@H](C)CO)S3(=O)=O)cc1	-62	123*	-7	-2	97*	101*	26	94*
COc1ccc(NC(=O)N(C)C[C@@H]2OCCCC[C@H](C)Oc3ccc(NC(=O)Cc4ccccc4)cc3C(=O)N([C@H](C)CO)C[C@H]2C)cc1	-25	-1	1	1	.	.	.	.
COCC(=O)N(C)C[C@H]1Oc2cc(-c3cncnc3)ccc2S(=O)(=O)N([C@@H](C)CO)C[C@H]1C	34	6	-1	-1	.	.	.	.
O=C(C1CCCC1)N1CCCCN2[C@H](CO)[C@H](c3ccc(C#CC4CC4)cc3)[C@@H]2C1	-8	120*	.	.	117*	96*	40*	16
COc1ccc(S(=O)(=O)Nc2ccc3c(c2)C(=O)N([C@@H](C)CO)C[C@@H](C)[C@H](CN(C)C(=O)Nc2cccc4ccccc24)OCCCC[C@@H](C)O3)cc1	-33	91	0	-3	.	.	.	.
C[C@H](CO)N1C[C@H](C)[C@H](CN(C)Cc2ccc(-c3ccccc3)cc2)Oc2ccc(NC(=O)Cn3cnnn3)cc2C1=O	-6	78	0	-2	.	.	.	.
Cc1ccc(S(=O)(=O)Nc2ccc3c(c2)CC(=O)N([C@H](C)CO)C[C@@H](C)[C@@H](CN(C)S(=O)(=O)c2c(C)noc2C)O3)cc1	26	16	-1	-1	.	.	.	.
C[C@@H]1CN([C@H](C)CO)C(=O)c2cc(NC(=O)Nc3cccc4ccccc34)ccc2O[C@@H](C)CCCCO[C@@H]1CN(C)Cc1ccc2c(c1)OCO2	-89*	?	1	-3	98*	109*	31	38*
Cc1noc(C)c1S(=O)(=O)Nc1ccc2c(c1)C(=O)N([C@H](C)CO)C[C@H](C)[C@H](CN(C)C(=O)Nc1ccccc1)OCCCC[C@H](C)O2	-35	37	1	-1	.	.	.	.
COc1cccc(-c2ccc3c(c2)O[C@@H](CN(C)C(=O)C2CCCCC2)[C@@H](C)CN([C@H](C)CO)S3(=O)=O)c1	-59	92*	.	-2	98*	72	23	90*
CN(C)CC#Cc1cccc(-c2nc(C(=O)NCCCN3CCOCC3)cc3c2[C@H](CCO)N(S(=O)C(C)(C)C)C3)c1 (stereo partly drawn)	.	105*	.	.	85	63	-18	-5
C[C@H](CO)N1C[C@H](C)[C@@H](CN(C)Cc2ccc3c(c2)OCO3)OCCCC[C@H](C)Oc2ccc(NC(=O)Nc3ccc(F)cc3)cc2C1=O	16	103*	.	1	100*	81	18	43*
COc1ccc2c3c(n(C)c2c1)[C@@H](CO)NCC31CCN(Cc2ccccc2F)CC1	-78	.	.	-1	.	.	.	.
O=C(c1ccccc1F)N1CC[C@@H]2[C@@H](CO)Nc3ccc(C#Cc4ccccc4)cc3[C@@H]21	-35	?	.	-5	109*	86	9	104*
O=C(c1cccc(F)c1)N1CCCCN2[C@H](CO)[C@@H](c3ccc(-c4ccc(F)cc4)cc3)[C@@H]2C1	13	104*	.	.	105*	?	19	106*
COc1ccc(S(=O)(=O)Nc2ccc3c(c2)CC(=O)N([C@H](C)CO)C[C@H](C)[C@@H](CN(C)Cc2ccc4c(c2)OCO4)O3)cc1	-25	?	2	1	108*	62	-17	-5
CCN1[C@@H]2Cn3c(ccc(C4=CCCC4)c3=O)[C@H]1[C@@H](C(=O)NCc1ccccn1)[C@@H]2CO	-4	99*	.	1	9	-9	-14	-7
C[C@@H]1CN([C@H](C)CO)C(=O)c2cc(NC(=O)NC3CCCCC3)ccc2O[C@@H](C)CCCCO[C@@H]1CN(C)Cc1ccccc1	-47	113*	3	0	108*	54	-13	31*
CN(C)C(=O)C[C@H]1CC[C@@H]2[C@@H](COc3ccc(NC(=O)C4CC4)cc3C(=O)N2C)O1	-39	40	.	-1	.	.	.	.
Cc1ccc(S(=O)(=O)N(C)C[C@@H]2Oc3cc(-c4cccc(F)c4)ccc3S(=O)(=O)N([C@@H](C)CO)C[C@@H]2C)cc1	-51	121*	-1	-1	100*	?	-4	37*
O=C(Nc1cccc(F)c1)N1CCCCN2[C@H](C1)[C@H](c1ccc(C#Cc3ccccc3)cc1)[C@@H]2CO	-23	100*	.	-2	101*	?	15	38*
C[C@H](CO)N1C[C@H](C)[C@@H](CN(C)C)Oc2c(NC(=O)CCCCCC(=O)Nc3ccccc3N)cccc2C1=O	.	.	.	0	.	.	.	.
CN(C)c1ccc2c(c1)[C@@H]1C[C@H](CC(=O)NCc3ccc(Oc4ccccc4)cc3)O[C@H](CO)[C@@H]1O2	-54	122*	-1	1	43	12	-1	?
CN(C)CC#Cc1ccc([C@@H]2[C@H](CO)N3CCCCN(S(=O)(=O)c4ccccc4F)C[C@@H]23)cc1	-48	103*	.	3	110*	8	13	76*
C[C@@H]1CCCCO[C@H](CN(C)S(=O)(=O)c2cccs2)[C@H](C)CN([C@@H](C)CO)C(=O)c2cc(NS(=O)(=O)c3ccc(Cl)cc3)ccc2O1	-58	95*	0	0	102*	82	-3	14
O=S(=O)(c1cccc(F)c1)N1CC[C@H]2[C@H](CO)Nc3ccc(Br)cc3[C@H]21	-2	80	.	-1	.	.	.	.
CN1c2ccc(-c3ccc(F)cc3)cc2[C@H]2[C@H](CCN2C(=O)Cc2cccnc2)[C@@H]1CO	-13	107*	.	1	110*	104*	-26	5
C[C@@H]1CN([C@H](C)CO)C(=O)CCCn2nncc2CO[C@H]1CN(C)C(=O)Nc1cccc(Oc2ccccn2)c1	4	-20	1	.	.	.	.	.
